# From ChEMBL document CHEMBL2401719, “The development of a new class of inhibitors for betaine-homocysteine S-methyltransferase” (Eur J Med Chem, 2013)
# Key:
# [1] = biological target: T1, Betaine--homocysteine S-methyltransferase 1 (Homo sapiens) (UniProt Q93088); test: Inhibition of human recombinant BHMT using N-methyl-[14C]-betaine/D,L-homocysteine as substrate at 20 uM after 30 mins by scintiillation counting analysis
# T1 sequence (whole entry): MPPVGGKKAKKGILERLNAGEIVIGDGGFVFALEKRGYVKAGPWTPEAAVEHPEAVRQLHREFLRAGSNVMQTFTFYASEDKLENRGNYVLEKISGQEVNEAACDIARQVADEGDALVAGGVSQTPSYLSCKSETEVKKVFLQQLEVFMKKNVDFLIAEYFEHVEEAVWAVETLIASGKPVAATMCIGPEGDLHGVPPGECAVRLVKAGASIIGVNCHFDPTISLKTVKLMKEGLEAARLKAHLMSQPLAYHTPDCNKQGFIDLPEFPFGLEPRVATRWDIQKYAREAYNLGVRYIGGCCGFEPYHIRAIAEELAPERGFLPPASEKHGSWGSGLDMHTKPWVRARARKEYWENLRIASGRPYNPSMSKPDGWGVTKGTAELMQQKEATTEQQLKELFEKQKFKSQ
# How it was run: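 Human recombinant BHMT assayed in pH 7.5 buffer with 0.25 mM betaine and 0.1 mM D,L-homocysteine, compound at a single fixed concentration. Percent inhibition is the average of triplicates, with data reproducible within ±15%.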
# [2] = biological target: T2, Betaine--homocysteine S-methyltransferase 1 (Homo sapiens, UniProt Q93088); test: Inhibition of human recombinant BHMT using N-methyl-[14C]-betaine/D,L-homocysteine as substrate after 30 mins by scintiillation counting analysis
# T2 sequence (Q93088 whole entry): T1 sequence (whole entry)
# How it was run: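 Human recombinant BHMT assayed in pH 7.5 buffer with 2 mM betaine and 1 mM D,L-homocysteine. Each IC50 data point was run in duplicate.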
inhibition [1] [%],SMILES,IC50 [2] [µM]
9,N#CC(N)CCSCCCCC(=O)O (racemic),–
28,NNC(=O)C(N)CCSCCCCC(=O)O (racemic),–
8,CNC(=O)C(N)CCSCCCCC(=O)O (racemic),–
15,NC(CCSCCCCC(=O)O)c1nc(=O)o[nH]1 (racemic),–
67,CS(=O)(=O)NC(=O)C(N)CCSCCCCC(=O)O (racemic),–
17,NC(=O)C(N)CCSCCCCC(=O)O (racemic),–
58,NC(CCSCCCCC(=O)O)P(=O)(O)O (racemic),219

# Second part, the compound before the results:
SMILES,inhibition [1] [%],IC50 [2] [µM]
NC(CCSCCCCC(=O)O)c1nnn[nH]1 (racemic),0,–
O=C(O)CCCCS[C@H]1CN[C@H](C(=O)O)C1,0,–
O=C(O)CCCCS[C@@H]1CN[C@H](C(=O)O)C1,24,–
NC(CCSCCCCC(=O)O)[PH](=O)O (racemic),95,5
NC(CCSCCCCC(=O)O)C(=O)N1CCCCC1 (racemic),9,–
CC(C)(CCSCCC(N)[PH](=O)O)CC(=O)O (racemic),99,1.1
